Source: ChEMBL document CHEMBL1240328, “Selective compounds define Hsp90 as a major inhibitor of apoptosis in small-cell lung cancer” (Nat Chem Biol, 2007)
Calls of active or inactive are those of the source. No cut-off for these calls is given here.

What was measured:
[1] = target: Heat shock protein HSP 90-beta (Homo sapiens) (UniProt P08238); assay: Inhibition of HSP90-mediated antiapoptotic activity in human SKBR3 cells assessed as induction of caspase-3 cleavage at 20 uM after 24 hrs by Western blot analysis; type: cell-based; details: SK-BR-3
Heat shock protein HSP 90-beta (Homo sapiens), sequence (P08238 whole entry): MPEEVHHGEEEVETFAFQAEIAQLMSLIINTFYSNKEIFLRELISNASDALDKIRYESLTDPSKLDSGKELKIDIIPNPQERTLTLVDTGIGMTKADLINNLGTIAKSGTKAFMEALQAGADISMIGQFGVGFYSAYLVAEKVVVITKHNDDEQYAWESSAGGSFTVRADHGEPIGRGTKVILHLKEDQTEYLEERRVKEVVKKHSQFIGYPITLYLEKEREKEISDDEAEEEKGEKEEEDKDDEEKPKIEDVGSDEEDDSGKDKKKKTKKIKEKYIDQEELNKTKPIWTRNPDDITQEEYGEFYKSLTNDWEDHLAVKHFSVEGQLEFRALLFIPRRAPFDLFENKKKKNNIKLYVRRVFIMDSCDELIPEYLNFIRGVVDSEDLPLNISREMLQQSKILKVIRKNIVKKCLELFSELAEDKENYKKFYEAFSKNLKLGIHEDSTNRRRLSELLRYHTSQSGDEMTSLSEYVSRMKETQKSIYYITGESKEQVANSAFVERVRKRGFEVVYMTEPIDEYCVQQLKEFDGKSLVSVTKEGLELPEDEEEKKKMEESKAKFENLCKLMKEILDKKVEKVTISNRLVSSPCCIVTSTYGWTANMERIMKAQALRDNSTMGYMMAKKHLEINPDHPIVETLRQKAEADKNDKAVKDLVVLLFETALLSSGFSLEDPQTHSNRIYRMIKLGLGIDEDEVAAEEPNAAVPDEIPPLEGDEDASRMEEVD
Method in brief: (§1)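 SKBr3 cells at 60–70% confluence were exposed to drug or DMSO vehicle. Lysis was in 50 mM Tris pH 7.4, 150 mM NaCl, 1% NP-40, with protein measured by BCA. Lysates of 20–100 µg were run on SDS-PAGE, blotted to nitrocellulose, probed with primary antibodies and detected with a peroxidase-conjugated secondary (1:5,000). Loading was checked with β-actin or PI(3)K p85.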

[2] = target: Heat shock protein HSP 90-beta (Homo sapiens) (UniProt P08238); assay: Inhibition of HSP90-mediated antiapoptotic activity in human NCI-H526 cells assessed as induction of Akt degradation at 10 uM after 24 hrs by Western blot analysis; type: cell-based
[3] = target: Heat shock protein HSP 90-beta (Homo sapiens) (UniProt P08238); assay: Inhibition of HSP90-mediated antiapoptotic activity in human MCF7 cells assessed as induction of caspase-9 cleavage at 400 uM after 24 hrs by Western blot analysis; type: cell-based
[4] = target: Heat shock protein HSP 90-beta (Homo sapiens) (UniProt P08238); assay: Inhibition of HSP90-mediated antiapoptotic activity in human MCF7 cells assessed as induction of PARP cleavage at 400 uM after 24 hrs by Western blot analysis; type: cell-based
[5] = target: Heat shock protein HSP 90-beta (Homo sapiens) (UniProt P08238); assay: Inhibition of HSP90-mediated antiapoptotic activity in human SKBR3 cells assessed as induction of PARP cleavage at 20 uM after 24 hrs by Western blot analysis; type: cell-based; details: SK-BR-3; method in brief: as §1
[6] = target: Heat shock protein HSP 90-beta (Homo sapiens) (UniProt P08238); assay: Inhibition of HSP90-mediated antiapoptotic activity in human NCI-H526 cells assessed as subG1 accumulation at 25 uM after 72 hrs by propidium iodide staining-based flow cytometry; type: cell-based
Method in brief: (§2)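 SCLC cells treated for 72 h with graded doses. Mitochondrial membrane potential read by flow cytometry after JC-1 staining, with green-only emission indicating depolarization. Sub-G1 DNA content read after propidium iodide staining. CCCP used as positive control. n = 3 repeat experiments.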

[7] = target: Heat shock protein HSP 90-beta (Homo sapiens) (UniProt P08238); assay: Inhibition of HSP90-mediated antiapoptotic activity in human NCI-H526 cells assessed as increased association between caspase-9 and Apaf-1 at 20 uM after 1 hr by Western blot analysis
[8] = target: Heat shock protein HSP 90-beta (Homo sapiens) (UniProt P08238); assay: Inhibition of HSP90-mediated antiapoptotic activity in human NCI-H187 cells assessed as subG1 accumulation at 25 uM after 72 hrs by propidium iodide staining-based flow cytometry; type: cell-based; method in brief: as §2
[9] = target: Heat shock protein HSP 90-beta (Homo sapiens) (UniProt P08238); assay: Inhibition of HSP90-mediated antiapoptotic activity in human NCI-H526 cells assessed as mitochondrial membrane depolarization at 10 uM after 72 hrs by JC-1 staining-based flow cytometry in presence of broad-spectrum caspase inhibitor Boc-D-FMK; type: cell-based
Method in brief: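 NCI-H526 cells pretreated for 3 h with Boc-D-FMK (100 µM), then exposed to 10 µM for 72 h. Flow cytometry after JC-1 staining for mitochondrial potential and after propidium iodide staining for DNA content. n = 3.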

[10] = target: Heat shock protein HSP 90-beta (Homo sapiens) (UniProt P08238); assay: Inhibition of HSP90-mediated antiapoptotic activity in human NCI-H187 cells assessed as mitochondrial membrane depolarization at 5 uM after 72 hrs by JC-1 staining-based flow cytometry; type: cell-based; method in brief: as §2
[11] = target: Heat shock protein HSP 90-beta (Homo sapiens) (UniProt P08238); assay: Inhibition of HSP90-mediated antiapoptotic activity in human NCI-H526 cells assessed as induction of PARP cleavage at 10 uM after 72 hrs by fluorescence assay in presence of caspase-9 inhibitor Z-LEHD-FMK; type: cell-based
[12] = target: Heat shock protein HSP 90-beta (Homo sapiens) (UniProt P08238); assay: Inhibition of HSP90-mediated antiapoptotic activity in human SKBR3 cells assessed as induction of caspase-3 cleavage at 50 uM after 24 hrs by Western blot analysis; type: cell-based; details: SK-BR-3; method in brief: as §1
[13] = target: Heat shock protein HSP 90-beta (Homo sapiens) (UniProt P08238); assay: Inhibition of HSP90-mediated antiapoptotic activity in human NCI-H526 cells assessed as induction of Akt degradation at 50 uM after 24 hrs by Western blot analysis; type: cell-based
[14] = target: Heat shock protein HSP 90-beta (Homo sapiens) (UniProt P08238); assay: Inhibition of HSP90-mediated antiapoptotic activity in human NCI-H69 cells assessed as mitochondrial membrane depolarization at 5 uM after 72 hrs by JC-1 staining-based flow cytometry; type: cell-based
Method in brief: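 Mitochondrial membrane potential was measured by JC-1 staining and flow cytometry. Depolarization was scored as a shift to cells emitting only green fluorescence. The mitochondrial uncoupler CCCP served as positive control.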

[15] = target: Heat shock protein HSP 90-beta (Homo sapiens) (UniProt P08238); assay: Inhibition of HSP90-mediated antiapoptotic activity in human NCI-H526 cells assessed as subG1 accumulation at 2.5 uM after 72 hrs by propidium iodide staining-based flow cytometry; type: cell-based; method in brief: as §2
SK-BR-3 [16] = assay: Inhibition of HSP70-mediated antiapoptotic activity in human SKBR3 cells assessed as induction of caspase-3 cleavage after 24 hrs by Western blot analysis; type: cell-based
Method in brief: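 SKBr3 cells were treated for 24 h. Lysates were probed by western blot for caspase-3 and PARP cleavage. Apaf-1 complexes were pulled down with Apaf-1 antibody (with control IgG) and immunoblotted.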

[17] = target: Heat shock protein HSP 90-beta (Homo sapiens) (UniProt P08238); assay: Inhibition of HSP90-mediated antiapoptotic activity in human NCI-H526 cells assessed as release of Apaf-1 from chaperon complex at 20 uM after 1 hr by Western blot analysis; type: cell-based
Method in brief: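 NCI-H526 cells treated with 20 µM for the indicated times. Complexes immunoprecipitated with Apaf-1 or caspase-9 antibodies, with control IgG alongside. Co-precipitated proteins identified by western blot.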

[18] = target: Heat shock protein HSP 90-beta (Homo sapiens) (UniProt P08238); assay: Inhibition of HSP90-mediated antiapoptotic activity in human NCI-H526 cells assessed as induction of caspase-2 cleavage at 10 uM after 24 hrs by Western blot analysis; type: cell-based
Method in brief: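 NCI-H526 cells at 60–70% confluence were exposed to drug or DMSO for 24 h. Lysed in 50 mM Tris pH 7.4, 150 mM NaCl, 1% NP-40, with protein measured by BCA. 20–100 µg run on SDS-PAGE and blotted to nitrocellulose. Probed with cleaved-protein antibodies and peroxidase secondary at 1:5,000, with β-actin as loading control.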

SK-BR-3 [19] = assay: Inhibition of HSP70-mediated antiapoptotic activity in human SKBR3 cells assessed as induction of cell growth arrest after 72 hrs by propidium iodide staining-based flow cytometry
[20] = target: Heat shock protein HSP 90-beta (Homo sapiens) (UniProt P08238); assay: Inhibition of HSP90-mediated antiapoptotic activity in human MCF7 cells assessed as induction of cell growth arrest at 20 uM after 24 hrs by propidium iodide staining-based flow cytometry
[21] = target: Heat shock protein HSP 90-beta (Homo sapiens) (UniProt P08238); assay: Inhibition of HSP90-mediated antiapoptotic activity in human NCI-H526 cells assessed as disruption of protein-Apaf-1 complex at 20 uM after 24 hrs by Western blot analysis; type: cell-based
Method in brief: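 NCI-H526 cells treated for 24 h with vehicle or inhibitors (20 µM or 50 µM). Proteins isolated with Apaf-1-specific antibody and whole lysates analysed by western blot. n = 3.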

[22] = target: Heat shock protein HSP 90-beta (Homo sapiens) (UniProt P08238); assay: Inhibition of HSP90-mediated antiapoptotic activity in human NCI-H526 cells assessed as increase in caspase-3 activity at 10 uM after 24 hrs by Western blot analysis; type: cell-based
NCI-H526 [23] = assay: Inhibition of HSP70-mediated antiapoptotic activity in human NCI-H526 cells assessed as induction of PARP cleavage after 24 hrs by Western blot analysis; type: cell-based
Method in brief: (§3)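 NCI-H526 cells were treated for 24 h. PARP and caspase-3 cleavage were read by western blot of lysates in Tris/NaCl/NP-40 buffer. Apaf-1 complexes were immunoprecipitated with Apaf-1 antibody, using control IgG, then blotted.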

NCI-H526 [24] = assay: Inhibition of HSP70-mediated antiapoptotic activity in human NCI-H526 cells assessed as release of Apaf-1 from chaperon complex after 24 hrs by Western blot analysis; type: cell-based; method in brief: as §3

Activity [1]: inactive | Activity [2]: inactive | Activity [3]: inactive | Activity [4]: inactive | Activity [5]: inactive | Activity [6]: inactive | Activity [7]: inactive | Activity [8]: inactive | Activity [9]: inactive | Activity [10]: inactive | Activity [11]: inactive | Activity [12]: inactive | Activity [13]: inactive | Activity [14]: inactive | Activity [15]: inactive | Activity [17]: inactive | Activity [18]: inactive | Activity [20]: inactive | Activity [21]: inactive | Activity [22]: inactive
SMILES: O=CN1CC/C(=C/c2ccc3c(c2)OCO3)C1=O
inhibition (SK-BR-3 [16]): Active | inhibition (SK-BR-3 [19]): Active | inhibition (NCI-H526 [23]): inactive | inhibition (NCI-H526 [24]): inactive
